Active and inactive are the calls of the source. No cut-off for these calls is given here.
How the values were obtained:
U-87 MG [1] = assay: Induction of cell cycle arrest in human U87MG cells assessed as accumulation at S phase at 1 to 20 uM after 48 hrs by flow cytometric analysis; format: functional, cell-based; conditions: U-87MG ATCC
Procedure, shortened: (§1)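 2 × 10^5 cells per dish exposed 48 h (1−20 μM per legend); harvested, fixed in cold 70% ethanol at −20 °C, stained with propidium iodide plus RNase A (100 U/mL) 30 min at room temperature; percentage in G1, S, G2/M by flow cytometry. Three experiments in triplicate.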

T98G [2] = assay: Induction of apoptosis in human T98G cells assessed as increase in ROS production at 20 uM after 48 hrs by DCFH-DA staining-based flow cytometric analysis in presence of 5 mM NAC; format: functional, cell-based
T98G [3] = assay: Induction of apoptosis in human T98G cells assessed as decrease in Bcl-2 expression at 20 uM by Western blot analysis; format: functional, cell-based; conditions: TDE = time-dependent effect
Procedure, shortened: (§2)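 T98G exposed to 20 μM for various times (0−48 h), NAC 5 mM where stated. Total lysates, or digitonin-permeabilized cytosolic and mitochondrial fractions (10000g, 15 min, 4 °C) for cytochrome c, blotted for caspase-3, caspase-9, PARP (1:1000), Bcl-2 (1:500), cytochrome c; β-actin loading control; ECL detection. Three experiments.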

T98G [4] = assay: Induction of apoptosis in human T98G cells assessed as increase in mitochondrial depolarization at 20 uM by […] fluorescence analysis; format: functional, cell-based; conditions: TDE = time-dependent effect
Procedure, shortened: (§3)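 T98G treated with 20 μM for 4−24 h (NAC 5 mM where stated), then loaded with 5 nM TMRE for 30 min at 37 °C; fluorescence by flow cytometry (FL-2); percentage of cells with depolarized mitochondria reported. Three experiments in triplicate (n = 3 for NAC set).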

T98G [5] = assay: Induction of apoptosis in human T98G cells assessed as cell death at 20 uM after 48 hrs by propidium iodide staining based flow cytometric analysis; format: functional
Procedure, shortened: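 T98G cells grown in DMEM with 10% heat-inactivated FBS and 2 mM L-glutamine at 37 °C, 5% CO2, then exposed 24–48 h (range 1–50 μM). Percent hypodiploid nuclei counted by flow cytometry, debris gated out. Three experiments in triplicate, mean ± SEM.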

T98G [6] = assay: Anticancer activity against human T98G cells assessed as decrease in cell viability after 48 hrs by MTT assay; format: functional, cell-based
Procedure, shortened: (§4)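 Cells (T98G, U87-MG, NHA; 3 × 10^4 per well) plated, next day exposed to serial dilutions (1−50 μM) for 48 h at 37 °C, 5% CO2. MTT (5 mg/mL) added for 3 h; crystals solubilized in 50% DMF/20% SDS pH 4.5; OD at 620 nm. Viability = % of DMSO (0.1% final) controls. Means ± SEM, three experiments in triplicate.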

U-87 MG [7] = assay: Induction of cell cycle arrest in human U87MG cells assessed as accumulation at G2/M phase at 1 to 20 uM after 48 hrs by flow cytometric analysis; format: functional, cell-based; conditions: U-87MG ATCC; procedure, shortened: as §1
T98G [8] = assay: Anticancer activity against human T98G cells assessed as decrease in cell viability at 50 uM after 48 hrs by MTT assay; format: functional; procedure, shortened: as §4
T98G [9] = assay: Induction of apoptosis in human T98G cells assessed as decrease in Bcl-2 expression at 20 uM after 48 hrs by Western blot analysis; format: functional, cell-based; procedure, shortened: as §2
T98G [10] = assay: Induction of apoptosis in human T98G cells assessed as decrease in mitochondrial depolarization at 20 uM after 24 hrs by […] fluorescence analysis in presence of 5 mM NAC; format: functional, cell-based; procedure, shortened: as §3
T98G [11] = assay: Induction of apoptosis in human T98G cells assessed as increase in mitochondrial depolarization at 20 uM after 4 hrs by […] fluorescence analysis; format: functional, cell-based; procedure, shortened: as §3
T98G [12] = assay: Induction of apoptosis in human T98G cells assessed as increase in cleaved PARP protein level at 20 uM after 24 hrs by Western blot analysis; format: functional, cell-based; procedure, shortened: as §2
U-87MG ATCC = assay: Anticancer activity against human U87MG cells assessed as decrease in cell viability at 50 uM after 48 hrs by MTT assay; format: functional, cell-based; procedure, shortened: as §4
[13] = molecular target: T1, Mitogen-activated protein kinase; ERK1/ERK2 (Homo sapiens) (UniProt P27361+P28482); assay: Induction of Erk1/2 phosphorylation in human T98G cells at 20 uM measured every 5 mins for 2 hrs by Western blot analysis; format: cell-based
T1 sequence (P27361 whole entry, looked up): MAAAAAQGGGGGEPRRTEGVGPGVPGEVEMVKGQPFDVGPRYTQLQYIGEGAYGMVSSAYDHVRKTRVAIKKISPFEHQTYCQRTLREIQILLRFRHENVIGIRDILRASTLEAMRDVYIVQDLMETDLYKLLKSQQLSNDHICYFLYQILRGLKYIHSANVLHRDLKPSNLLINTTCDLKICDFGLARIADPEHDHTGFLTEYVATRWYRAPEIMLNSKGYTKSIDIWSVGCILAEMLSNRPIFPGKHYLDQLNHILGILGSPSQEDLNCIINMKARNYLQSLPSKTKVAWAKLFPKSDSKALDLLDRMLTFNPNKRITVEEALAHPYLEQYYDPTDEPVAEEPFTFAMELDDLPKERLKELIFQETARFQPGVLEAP
T1 sequence (P28482 whole entry, looked up): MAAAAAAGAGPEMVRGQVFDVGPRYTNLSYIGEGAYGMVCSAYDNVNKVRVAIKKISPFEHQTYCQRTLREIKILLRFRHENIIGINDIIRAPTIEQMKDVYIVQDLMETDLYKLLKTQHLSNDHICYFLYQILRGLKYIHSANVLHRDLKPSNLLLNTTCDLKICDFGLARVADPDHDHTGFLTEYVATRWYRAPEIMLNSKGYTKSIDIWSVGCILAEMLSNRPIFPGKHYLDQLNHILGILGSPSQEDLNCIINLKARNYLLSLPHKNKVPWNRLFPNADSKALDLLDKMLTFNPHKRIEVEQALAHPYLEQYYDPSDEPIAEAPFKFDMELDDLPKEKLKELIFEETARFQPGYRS
Procedure, shortened: (§5)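 T98G exposed to 20 μM for 5−120 min or 24 h, with or without 5 mM NAC. Lysates (Tris/deoxycholate/SDS/IGEPAL with protease and phosphatase inhibitors) immunoblotted with anti-p-ERK, ERK1/2 (1:1000), p-p38, p38; ECL detection; phospho signals normalized to total ERK1/2 or p38. Three experiments.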

T98G [14] = assay: Induction of cell cycle arrest in human T98G cells assessed as accumulation at S phase at 1 to 20 uM after 48 hrs by flow cytometric analysis; format: functional, cell-based; procedure, shortened: as §1
T98G [15] = assay: Induction of apoptosis in human T98G cells assessed as increase in caspase-9 expression level at 20 uM after 8 hrs by Western blot analysis; format: functional, cell-based; procedure, shortened: as §2
T98G [16] = assay: Induction of apoptosis in human T98G cells assessed as increase in mitochondrial depolarization at 20 uM after 24 hrs by […] fluorescence analysis; format: functional; procedure, shortened: as §3
[17] = molecular target: MAP kinase p38 (Homo sapiens) (UniProt O15264+Q15759+Q16539+P53778); assay: Induction of p38 phosphorylation in human T98G cells at 20 uM after 30 to 60 mins for 2 hrs by Western blot analysis in presence of 5 mM NAC; format: cell-based; procedure, shortened: as §5
[18] = Toxicity in mouse; format: organism-based; conditions: in vivo
T98G [19] = assay: Anticancer activity against human T98G cells assessed as decrease in cell viability at 20 uM after 48 hrs by MTT assay; format: functional, cell-based; procedure, shortened: as §4
T98G [20] = assay: Induction of apoptosis in human T98G cells at 20 uM after 48 hrs by flow cytometric analysis pretreated with 5 uM JNK inhibitor SP600125 for 1 hr; format: functional, cell-based
Procedure, shortened: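 T98G pretreated with PD98059 (20 μM, 30 min), SB203580 (5 μM, 1 h) or SP600125 (5 μM, 1 h), then exposed to 20 μM for 48 h; hypodiploid nuclei quantified by propidium iodide flow cytometry. Means ± SEM, three experiments in triplicate.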

[21] = molecular target: T1, Mitogen-activated protein kinase; ERK1/ERK2 (Homo sapiens); assay: Induction of Erk1/2 phosphorylation in human T98G cells at 20 uM measured every 5 mins for 2 hrs by Western blot analysis in presence of 5 mM of NAC; format: cell-based; procedure, shortened: as §5
T98G [22] = assay: Induction of apoptosis in human T98G cells assessed as increase in subG1 population after 24 to 48 hrs by propidium iodide staining based flow cytometric analysis; format: functional, cell-based
Procedure, shortened: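 Cells treated 1−50 μM for 24 or 48 h, washed in PBS, resuspended in 0.1% sodium citrate, 0.1% Triton X-100, 50 μg/mL propidium iodide, 30 min at 4 °C in dark. Nuclei analyzed by flow cytometry, DNA on log scale, debris gated out; percent hypodiploid (sub-G1) nuclei reported. Three experiments in triplicate.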

T98G [23] = assay: Induction of apoptosis in human T98G cells assessed as increase in ROS production at 20 uM after 48 hrs by DCFH-DA staining-based flow cytometric analysis in presence of 10 uM ascorbic acid; format: functional, cell-based

COc1cc(O)c(CC=C(C)C)c(O)c1C(=O)/C=C/c1ccc(O)cc1 [XANTHOHUMOL]
Activity (U-87 MG [1]): inactive
Activity (T98G [2]): inactive
Activity (T98G [3]): tde
Activity (T98G [4]): tde
Activity (T98G [5]): 40%
Activity (T98G [6]): Dose-dependent effect
Activity (U-87 MG [7]): inactive
Activity (T98G [8]): 70%
Activity (T98G [9]): Active
Activity (T98G [10]): inactive
Activity (T98G [11]): Active
Activity (T98G [12]): Active
Activity (U-87MG ATCC): Active
Activity [13]: Active
Activity (T98G [14]): inactive
Activity (T98G [15]): Active
Activity (T98G [16]): 50%
Activity [17]: inactive
LD50 [18]: 500 mg/kg
Activity (T98G [19]): Active
Activity (T98G [20]): Active
Activity [21]: inactive
Activity (T98G [22]): Dose-dependent effect
Activity (T98G [23]): inactive

Source: ChEMBL document CHEMBL1932940, “Xanthohumol induces apoptosis in human malignant glioblastoma cells by increasing reactive oxygen species and activating MAPK pathways” (J Nat Prod, 2011)
